Test results reported in ChEMBL document CHEMBL1208693, “Synthesis and evaluation of novel antifungal agents-quinoline and pyridine amide derivatives” (2010).
≈ marks a conversion by molar mass, not a printed value.

What was measured:
Type in all cases: functional
Saccharomyces cerevisiae [1] = test: Antifungal activity against Saccharomyces cerevisiae KE744 after 2 days by broth-microdilution method; conditions: KE744, 48 h
Procedure, shortened: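 S. cerevisiae strain overexpressing GWT1 from the GAPDH promoter, grown in SD ura- medium at 30 °C for 1–2 days. Modified CLSI broth microdilution used 2×10^3–2×10^4 cells/mL. Final compound concentrations were 0.05–200 µg/mL from twofold DMSO dilutions, with 1% DMSO as control. Incubation was 30 °C for 2 days. MIC was the lowest concentration visibly and prominently reducing turbidity versus control.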

Aspergillus fumigatus = test: Antifungal activity against Aspergillus fumigatus Tsukuba after 2 days by broth-microdilution method; conditions: 48 h
Procedure, shortened: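 CLSI M38-A2 broth microdilution, slightly modified. Conidia came from a one-week PDA culture at 35 °C and were stored at −80 °C. Inoculum was 2×10^3–2×10^4 conidia/mL. Compounds were serially twofold diluted from DMSO stock to final concentrations of 0.05–200 µg/mL; the control was 1% DMSO. Plates were incubated at 35 °C for 2 days. MIC was the lowest concentration giving a visually prominent turbidity decrease versus control.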

Saccharomyces cerevisiae [2] = test: Antifungal activity against Saccharomyces cerevisiae KE743 […] after 2 days by broth-microdilution method; conditions: KE743, 48 h
Procedure, shortened: (§1)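 Broth microdilution (modified CLSI M27-A3) on S. cerevisiae KE743 (control) and KE744 (GWT1 overexpressed from GAPDH promoter), precultured in SD ura- at 30 °C for 1–2 days. Inoculum 2 × 10^3–2 × 10^4 cells/ml. Twofold dilutions at 0.05–200 µg/mL final, from DMSO; 1% DMSO control. Incubated 30 °C, 2 days. MIC is the lowest concentration with a prominent visual turbidity decrease; KE744/KE743 MICs compared.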

Candida albicans [3] = test: Antifungal activity against Candida albicans E81022 after 2 days by broth-microdilution method; conditions: E81022, 48 h
Procedure, shortened: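 Yeast broth microdilution following CLSI M27-A3, slightly modified. Cells were subcultured in Sabouraud dextrose broth at 35 °C for 1–2 days, then inoculated at 2×10^3–2×10^4 cells/mL. Compounds in twofold DMSO dilutions gave final concentrations of 0.05–200 µg/mL; the control was 1% DMSO. Incubation was 35 °C for 2 days. MIC was the lowest concentration with a visually prominent turbidity drop relative to control.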

Saccharomyces cerevisiae [4] = test: Ratio of MIC for Saccharomyces cerevisiae KE744 to Saccharomyces cerevisiae KE743 […]; procedure, shortened: as §1
Candida albicans [5] = test: Ratio of compound MIC to Amphotericin B MIC for Candida albicans E81022

Row | Compound | MIC (Saccharomyces cerevisiae [1]) [µg/mL] | MIC (Aspergillus fumigatus) [µg/mL] | MIC (Saccharomyces cerevisiae [2]) [µg/mL] | MIC (Candida albicans [3]) [µg/mL] | Ratio (Saccharomyces cerevisiae [4]) | Ratio (Candida albicans [5])
1 | C[C@@H]1[C@H](O)[C@@H](C)/C=C/C=C/C=C/C=C/C=C/C=C/C=C/[C@H](O[C@@H]2O[C@H](C)[C@@H](O)[C@H](N)[C@@H]2O)C[C@@H]2O[C@](O)(C[C@@H](O)C[C@@H](O)[C@H](O)CC[C@@H](O)C[C@@H](O)CC(=O)O[C@H]1C)C[C@H](O)[C@H]2C(=O)O [AMPHOTERICIN B] | 0.78 (≈ 0.844 µM) | 0.78 (≈ 0.844 µM) | 0.78 (≈ 0.844 µM) | 1.56 (≈ 1.69 µM) | 1 | –
2 | Nc1ncccc1C(=O)NCc1ccc(Oc2cccc(F)c2)s1 | 12.5 (≈ 36.4 µM) | 0.78 (≈ 2.27 µM) | 0.1 (≈ 0.291 µM) | 0.05 (≈ 0.146 µM) | 128 | 2
3 | Nc1ccc(C(=O)NCc2ccc(Oc3ccc(F)cc3)s2)c(N)n1 | 12.5 (≈ 34.9 µM) | 0.78 (≈ 2.18 µM) | 0.78 (≈ 2.18 µM) | 0.39 (≈ 1.09 µM) | 16 | 2
4 | CCCCc1ccc(Cc2nccc3ccccc23)cc1 | – | – | – | 1.56 (≈ 5.66 µM) | – | –
5 | Nc1ncccc1C(=O)NCc1ccc(Cc2ccccc2)s1 | – | 0.78 (≈ 2.41 µM) | – | 0.05 (≈ 0.155 µM) | – | 2
6 | O=C(NCc1ccc(Oc2ccccc2)s1)c1cnc2[nH]ccc2c1 | > 12.5 | 3.13 (≈ 8.96 µM) | 0.2 (≈ 0.572 µM) | 0.39 (≈ 1.12 µM) | >64 | 2
7 | Nc1ccc(C(=O)NCc2ccc(Oc3cccc(F)c3)s2)cn1 | > 12.5 | – | 1.56 (≈ 4.54 µM) | 1.56 (≈ 4.54 µM) | >8 | –
8 | Nc1ccc(C(=O)NCc2ccc(Oc3ccccc3)s2)c(N)n1 | > 12.5 | 1.56 (≈ 4.58 µM) | 1.56 (≈ 4.58 µM) | 0.78 (≈ 2.29 µM) | >8 | 2
9 | OC(Cn1cncn1)(Cn1cncn1)c1ccc(F)cc1F [FLUCONAZOLE] | 6.25 (≈ 20.4 µM) | – | 6.25 (≈ 20.4 µM) | 0.39 (≈ 1.27 µM) | 1 | –
10 | O=C(NCc1ccc(Oc2cccc(F)c2)s1)c1ccc2ncccc2c1 | 3.13 (≈ 8.27 µM) | 1.56 (≈ 4.12 µM) | 0.025 (≈ 0.0661 µM) | 0.1 (≈ 0.264 µM) | 128 | 2
